Drawing on ChEMBL document CHEMBL3627629 (Bioorg Med Chem Lett, 2015), this text covers Ki for 12 molecules.

Common to all, as to format: cell-based
The target in assay [1] is T1, Muscarinic acetylcholine receptor M5 (Homo sapiens, UniProt P08912).
T1 sequence (P08912 whole entry): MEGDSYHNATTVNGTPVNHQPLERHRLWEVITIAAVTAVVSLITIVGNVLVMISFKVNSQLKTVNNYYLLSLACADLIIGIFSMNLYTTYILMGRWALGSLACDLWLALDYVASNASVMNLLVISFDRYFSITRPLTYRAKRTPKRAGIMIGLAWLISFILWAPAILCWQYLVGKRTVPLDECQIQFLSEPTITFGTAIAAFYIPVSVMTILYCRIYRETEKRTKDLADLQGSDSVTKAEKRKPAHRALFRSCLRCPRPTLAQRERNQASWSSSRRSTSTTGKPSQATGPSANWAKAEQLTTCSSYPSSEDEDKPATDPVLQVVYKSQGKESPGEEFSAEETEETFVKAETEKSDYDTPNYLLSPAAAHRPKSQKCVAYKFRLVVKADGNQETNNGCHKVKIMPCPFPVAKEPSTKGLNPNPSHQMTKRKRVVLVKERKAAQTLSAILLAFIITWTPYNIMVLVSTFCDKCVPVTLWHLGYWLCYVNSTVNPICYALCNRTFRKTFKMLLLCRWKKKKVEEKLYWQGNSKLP
Kind of assay: Displacement of [3H]NMS from human muscarinic M5 receptor expressed in CHO cells after 2 hrs by liquid scintillation spectrometry analysis. The essentials:
(§1)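 Membranes from CHO cells stably expressing recombinant human receptor: 10 µg protein/well for M1 and M5, 3 µg for M3. Incubated with 0.3 nM [3H]NMS and 1 nM–100 µM analog in 50 mM Tris-HCl pH 7.4, 2 h at 25 °C. Nonspecific binding defined with 1 µM atropine. GF/B filtration, washed three times. Ki from IC50 by Cheng-Prusoff. Three independent experiments in duplicate, mean ± SEM.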

The target in assay [2] is Muscarinic acetylcholine receptor M3 (Homo sapiens, UniProt P20309). Kind of assay: Displacement of [3H]NMS from human muscarinic M3 receptor expressed in CHO cells after 2 hrs by liquid scintillation spectrometry analysis. The essentials: as §1
Assay [3] deals with T2, Muscarinic acetylcholine receptor M1 (Homo sapiens, UniProt P11229).
T2 sequence (P11229 whole entry): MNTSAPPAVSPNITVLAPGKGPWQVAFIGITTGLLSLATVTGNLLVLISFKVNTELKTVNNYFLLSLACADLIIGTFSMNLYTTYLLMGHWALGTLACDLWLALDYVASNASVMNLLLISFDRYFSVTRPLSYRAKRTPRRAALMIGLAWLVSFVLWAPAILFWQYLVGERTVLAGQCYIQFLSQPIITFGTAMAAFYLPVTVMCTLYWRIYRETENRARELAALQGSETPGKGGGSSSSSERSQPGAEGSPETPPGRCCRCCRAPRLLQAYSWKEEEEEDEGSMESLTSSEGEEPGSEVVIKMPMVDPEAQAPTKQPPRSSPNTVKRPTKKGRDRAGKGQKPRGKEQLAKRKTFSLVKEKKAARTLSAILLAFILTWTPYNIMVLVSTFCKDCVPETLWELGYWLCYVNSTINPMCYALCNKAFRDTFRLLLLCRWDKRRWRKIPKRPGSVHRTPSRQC
Kind of assay: Displacement of [3H]NMS from human muscarinic M1 receptor expressed in CHO cells after 2 hrs by liquid scintillation spectrometry analysis. In outline:
as §1

Sequence of Muscarinic acetylcholine receptor M3 (P20309 whole entry): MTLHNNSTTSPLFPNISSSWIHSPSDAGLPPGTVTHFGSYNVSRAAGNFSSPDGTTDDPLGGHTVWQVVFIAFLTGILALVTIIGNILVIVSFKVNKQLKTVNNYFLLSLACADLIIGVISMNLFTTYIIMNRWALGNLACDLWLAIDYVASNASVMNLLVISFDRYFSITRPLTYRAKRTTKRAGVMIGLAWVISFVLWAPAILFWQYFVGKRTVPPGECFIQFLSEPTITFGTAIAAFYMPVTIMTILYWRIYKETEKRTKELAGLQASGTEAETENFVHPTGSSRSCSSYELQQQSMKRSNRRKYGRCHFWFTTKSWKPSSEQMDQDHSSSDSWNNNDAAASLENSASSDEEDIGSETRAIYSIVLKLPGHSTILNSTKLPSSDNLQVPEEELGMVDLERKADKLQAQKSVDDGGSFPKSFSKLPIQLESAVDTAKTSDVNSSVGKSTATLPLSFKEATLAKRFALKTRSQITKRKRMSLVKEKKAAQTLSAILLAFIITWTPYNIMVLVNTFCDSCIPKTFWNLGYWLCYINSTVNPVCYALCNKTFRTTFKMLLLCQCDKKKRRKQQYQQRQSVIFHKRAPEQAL

For the molecule `COc1ccc(CCC(=O)OCC2(c3ccccc3)CCN(C)CC2)cc1OC`, the inhibition constant Ki in assay [1] was 2.14 µM; in assay [2], 4.6 µM; in assay [3], 3.63 µM.
In the same order, the values of `COc1ccc(CCNC(=O)C2(c3ccccc3)CCN(C)CC2)cc1OC` are greater than 30 µM, greater than 10 µM and greater than 30 µM.
Consider `COc1ccc(CCC(=O)OCC2(c3ccccc3)CCN(C)CC2)cc1`, for which the Ki amounted to 0.38 µM in assay [1], 0.37 µM in assay [2] and 0.67 µM in assay [3].
On to `COc1ccc(CCNC(=O)C2(c3ccccc3)CCN(C)CC2)cc1`, for which the results for the Ki in assay [1], in assay [2] and in assay [3] were 6.97 µM, 3.29 µM and greater than 10 µM, respectively.
In the same order, the values of `COc1ccc(CCOC(=O)C2(c3ccccc3)CCN(C)CC2)cc1` are 0.87 µM, 0.64 µM and 1.2 µM.
In the same order, the values of `COc1ccc(CCC(=O)NCC2(c3ccccc3)CCN(C)CC2)cc1OC` are greater than 10 µM, greater than 30 µM and greater than 10 µM.
In the same order, the values of `COc1ccc(CCNC(=O)NCC2(c3ccccc3)CCN(C)CC2)cc1OC` are greater than 10 µM, greater than 10 µM and greater than 10 µM.
As for `COc1ccc(CCOC(=O)C2(c3ccccc3)CCN(C)CC2)cc1OC`, the figures for the Ki in assay [1], in assay [2] and in assay [3] were 6.95 µM, 5.26 µM and 10.8 µM, respectively.
In the same order, the values of `COc1ccc(CCNC(=O)NCC2(c3ccccc3)CCN(C)CC2)cc1` are 4.3 µM, 3.55 µM and 5.4 µM.
Regarding `COc1ccc(CCC(=O)NCC2(c3ccccc3)CCN(C)CC2)cc1`, the inhibition constant Ki in assay [1] was 1.81 µM; in assay [2] it was 1.54 µM; in assay [3], 3.44 µM.
As for `COc1ccc(CCOC(=O)NCC2(c3ccccc3)CCN(C)CC2)cc1`, the Ki in assay [1] amounted to 2.05 µM; in assay [2] it was 2.3 µM; in assay [3], 2.91 µM.
Turning to `COc1ccc(CCNC(=O)OCC2(c3ccccc3)CCN(C)CC2)cc1OC`, the Ki turned out to be 5.41 µM in assay [1], 4.03 µM in assay [2] and 5.09 µM in assay [3].
